# Test results from ChEMBL document CHEMBL4020824, “Discovery of Potent and Orally Bioavailable Dihydropyrazole GPR40 Agonists” (J Med Chem, 2018).
# Calls of active or inactive are those of the source. The calls are words filed in the database; no cut-off is given here.
# What was measured:
# [1] = Cmax in Sprague-Dawley rat at 3 mg/kg, po administered as single dose measured up to 24 hrs post dose by LC-MS/MS analysis; type: ADME, organism-based; design: dose 3 mg/kg, route oral; details: in vivo
# [2] = Tmax in Sprague-Dawley rat at 3 mg/kg, po administered as single dose measured up to 24 hrs post dose by LC-MS/MS analysis; type: ADME, organism-based; details: in vivo
# [3] = Clearance in Beagle dog at 0.5 mg/kg, iv administered as single dose measured up to 24 hrs post dose by LC-MS/MS analysis; type: ADME, organism-based, Canis lupus familiaris; details: in vivo
# [4] = Half life in cynomolgus monkey at 0.5 mg/kg, iv administered as single dose measured up to 24 hrs post dose by LC-MS/MS analysis; type: ADME, organism-based, Macaca fascicularis; details: in vivo
# [5] = Half life in CD1 mouse at 1 mg/kg, iv administered as bolus dose or 1 mg/kg, po administered as single dose measured up to 24 hrs post dose by LC-MS/MS analysis; type: ADME, organism-based; details: in vivo
# [6] = (§1) Stability in rat liver microsomes assessed as parent compound remaining at 1 to 3 uM incubated for 20 mins in presence NADPH measured up to 90 mins by LC/MS/MS analysis; type: ADME, microsome; details: liver microsomes, read-out: Stability
# Outline: (§2)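 Human or rat liver microsomal incubations. The read-outs were % parent remaining, % D-ring dealkylation metabolites, % GSH adducts, and half-life (min). The metabolites followed were CYP450-mediated oxidative de-alkylation products (phenols) and GSH conjugates.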
# [7] = Clearance in cynomolgus monkey at 0.5 mg/kg, iv administered as single dose measured up to 24 hrs post dose by LC-MS/MS analysis; type: ADME, organism-based, Macaca fascicularis; details: in vivo
# [8] = (§3) Half life in human liver microsomes at 1 to 3 uM incubated for 20 mins in presence NADPH measured up to 90 mins by LC/MS/MS analysis; type: ADME, microsome; details: liver microsomes
# [9] = Half life in Beagle dog at 0.5 mg/kg, iv administered as single dose measured up to 24 hrs post dose by LC-MS/MS analysis; type: ADME, organism-based, Canis lupus familiaris; details: in vivo
# [10] = biological target: T1, Free fatty acid receptor 1 (Homo sapiens, UniProt O14842); assay: Agonist activity at human GPR40 expressed in CHOA12 cells assessed as induction of Ca2+ mobilization by FLIPR assay; type: functional, cell-based
# [11] = Clearance in Sprague-Dawley rat at 1 mg/kg, iv administered as single dose measured up to 24 hrs post dose by LC-MS/MS analysis; type: ADME, organism-based; details: in vivo
# [12] = Volume of distribution at steady state in Sprague-Dawley rat at 1 mg/kg, iv administered as single dose measured up to 24 hrs post dose by LC-MS/MS analysis; type: ADME, organism-based; details: in vivo, read-out: Vdss
# [13] = (§4) Half life in rat liver microsomes at 1 to 3 uM incubated for 20 mins in presence NADPH measured up to 90 mins by LC/MS/MS analysis; type: ADME, microsome; details: liver microsomes
# [14] = Volume of distribution at steady state in Beagle dog at 0.5 mg/kg, iv administered as single dose measured up to 24 hrs post dose by LC-MS/MS analysis; type: ADME, organism-based, Canis lupus familiaris; details: in vivo, read-out: Vdss
# [15] = Half life in Sprague-Dawley rat at 1 mg/kg, iv administered as single dose measured up to 24 hrs post dose by LC-MS/MS analysis; type: ADME, organism-based; details: in vivo
# [16] = Oral bioavailability in Sprague-Dawley rat at 3 mg/kg administered via gavage as single dose measured up to 24 hrs post dose by LC-MS/MS analysis; type: ADME, organism-based; details: in vivo
# [17] = (§5) Stability in human liver microsomes assessed as parent compound remaining at 1 to 3 uM incubated for 20 mins in presence NADPH measured up to 90 mins by LC/MS/MS analysis; type: ADME, microsome; details: liver microsomes, read-out: Stability; outline: as §2
# [18] = Clearance in CD1 mouse at 1 mg/kg, iv administered as bolus dose or 1 mg/kg, po administered as single dose measured up to 24 hrs post dose by LC-MS/MS analysis; type: ADME, organism-based; details: in vivo
# [19] = Volume of distribution at steady state in cynomolgus monkey at 0.5 mg/kg, iv administered as single dose measured up to 24 hrs post dose by LC-MS/MS analysis; type: ADME, organism-based, Macaca fascicularis; details: in vivo, read-out: Vdss
# [20] = Volume of distribution at steady state in CD1 mouse at 1 mg/kg, iv via bolus dose or 1 mg/kg, po administered as single dose measured up to 24 hrs post dose by LC-MS/MS analysis; type: ADME, organism-based; details: in vivo, read-out: Vdss
# [21] = biological target: T2, Peroxisome proliferator-activated receptor gamma (Homo sapiens, UniProt P37231); assay: Agonist activity at PPARgamma (unknown origin)
# T2 sequence (P37231 whole entry): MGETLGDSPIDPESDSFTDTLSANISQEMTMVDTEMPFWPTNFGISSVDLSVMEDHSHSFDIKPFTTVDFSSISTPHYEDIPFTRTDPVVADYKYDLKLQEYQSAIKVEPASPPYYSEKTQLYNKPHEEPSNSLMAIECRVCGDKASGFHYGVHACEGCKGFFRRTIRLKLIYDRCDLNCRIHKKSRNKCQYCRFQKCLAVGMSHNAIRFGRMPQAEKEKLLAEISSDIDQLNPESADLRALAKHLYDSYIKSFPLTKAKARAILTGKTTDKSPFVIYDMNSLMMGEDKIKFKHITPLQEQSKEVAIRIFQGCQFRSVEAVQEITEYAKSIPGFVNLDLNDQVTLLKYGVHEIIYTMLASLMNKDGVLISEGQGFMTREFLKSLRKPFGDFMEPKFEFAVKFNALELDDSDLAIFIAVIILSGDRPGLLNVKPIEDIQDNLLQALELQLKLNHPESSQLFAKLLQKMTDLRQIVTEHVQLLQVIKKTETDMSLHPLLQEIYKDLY
# [22] = biological target: T1, Free fatty acid receptor 1; assay: Agonist activity at human GPR40 expressed in CHOA12 cells assessed as induction of Ca2+ mobilization at 8.3 uM by FLIPR assay relative to compound 2; type: functional, cell-based
# [23] = test system: Liver; assay: (§6) Drug level in human liver microsomes treated with 2-((4S,5S)-1-(4-(((3R,4R)-1-(5-Chloro-2-methoxypyridin-4-yl)-3-methylpiperidin-4-yl)oxy)phenyl)-4-methyl-3-(trifluoromethyl)-4,5-dihydro-1H-pyrazol-5-yl)acetic acid at 1 to 3 uM incubated for 20 mins in presence of NADPH measured after 90 mins by LC/MS/MS analysis; type: ADME, microsome; outline: as §2
# [24] = test system: Liver; assay: as §6, with “rat” for “human”; type: ADME, microsome; outline: as §2
# [25] = test system: Mus musculus; assay: Antidiabetic activity in C57BL/6J mouse assessed as glucose lowering effect at 1 mg/kg, po administered 1 hr prior to glucose challenge measured after 120 mins by IPGTT; type: functional, organism-based
# [26] = test system: Liver; assay: (§7) Drug level in human liver microsomes treated with 2-((4S,5S)-1-(4-(((3R,4R)-1-(5-Ethoxy-2-fluorophenyl)-3-methylpiperidin-4-yl)oxy)phenyl)-4-methyl-3-(trifluoromethyl)-4,5-dihydro-1H-pyrazol-5-yl)acetic acid at 1 to 3 uM incubated for 20 mins in presence of NADPH measured after 90 mins by LC/MS/MS analysis; type: ADME, microsome; outline: as §2
# [27] = test system: Liver; assay: as §7, with “rat” for “human”; type: ADME, microsome; outline: as §2
# [28] = Cmax in cynomolgus monkey at 0.5 mg/kg, po administered as single dose measured up to 24 hrs post dose by LC-MS/MS analysis; type: ADME, organism-based, Macaca fascicularis; design: dose 0.5 mg/kg, route oral; details: in vivo
# [29] = Cmax in C57BL6 mouse at 3 mg/kg, po administered as single dose via gavage measured up to 24 hrs post dose by LC-MS/MS analysis; type: ADME, organism-based; design: dose 3 mg/kg, route oral; details: in vivo
# [30] = Oral bioavailability in C57BL6 mouse at 3 mg/kg administered as single dose via gavage measured up to 24 hrs post dose by LC-MS/MS analysis; type: ADME, organism-based; details: in vivo
# [31] = Clearance in cynomolgus monkey at 0.2 mg/kg, iv administered as single dose measured up to 24 hrs post dose by LC-MS/MS analysis; type: ADME, organism-based, Macaca fascicularis; details: in vivo
# [32] = test system: Liver; assay: as §1; type: ADME, microsome; details: microsomes, 20 min, 3 µM; outline: as §2
# [33] = test system: Liver; assay: as §3; type: ADME, microsome; details: microsomes, 20 min, 3 µM
# [34] = Volume of distribution at steady state in cynomolgus monkey at 0.2 mg/kg, iv administered as single dose measured up to 24 hrs post dose by LC-MS/MS analysis; type: ADME, organism-based, Macaca fascicularis; details: in vivo, read-out: Vdss
# [35] = Oral bioavailability in cynomolgus monkey at 0.5 mg/kg administered via gavage as single dose measured up to 24 hrs post dose by LC-MS/MS analysis; type: ADME, organism-based, Macaca fascicularis; details: in vivo
# [36] = test system: Liver; assay: as §4; type: ADME, microsome; details: microsomes, 20 min, 3 µM
# [37] = Tmax in cynomolgus monkey at 0.5 mg/kg, po administered as single dose measured up to 24 hrs post dose by LC-MS/MS analysis; type: ADME, organism-based, Macaca fascicularis; details: in vivo
# [38] = Half life in cynomolgus monkey at 0.2 mg/kg, iv administered as single dose measured up to 24 hrs post dose by LC-MS/MS analysis; type: ADME, organism-based, Macaca fascicularis; details: in vivo
# [39] = Tmax in C57BL6 mouse at 3 mg/kg, po administered as single dose measured up to 24 hrs post dose by LC-MS/MS analysis; type: ADME, organism-based; details: in vivo
# [40] = test system: Liver; assay: as §5; type: ADME, microsome; details: microsomes, 20 min, 3 µM; outline: as §2
# T1 sequence (O14842 whole entry): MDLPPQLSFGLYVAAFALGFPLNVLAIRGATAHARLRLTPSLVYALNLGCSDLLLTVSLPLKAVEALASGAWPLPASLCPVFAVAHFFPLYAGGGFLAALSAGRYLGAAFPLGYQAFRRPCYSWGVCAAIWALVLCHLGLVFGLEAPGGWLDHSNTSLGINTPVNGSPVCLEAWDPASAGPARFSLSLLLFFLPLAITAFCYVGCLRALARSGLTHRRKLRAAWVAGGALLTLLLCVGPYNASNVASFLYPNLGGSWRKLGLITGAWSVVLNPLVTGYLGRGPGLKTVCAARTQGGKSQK
smiles,measurement,setting,value
CCOc1ccc(F)c(N2CC[C@@H](Oc3ccc(N4N=C(C(F)(F)F)[C@@H](C)[C@@H]4CC(=O)O)cc3)[C@H](F)C2)c1,Cmax,[1],3200 nM
same,Tmax,[2],1.7 h
same,clearance,[3],2.6 mL/min/kg
same,half-life,[4],9.4 h
same,half-life,[5],3.3 h
same,"remaining at 20 min, up to 3 µM",[6],79%
same,clearance,[7],4 mL/min/kg
same,half-life,[8],1.58 h
same,half-life,[9],7.3 h
same,EC50,[10],150 nM
same,clearance,[11],5 mL/min/kg
same,Vd,[12],0.8 L/kg
same,half-life,[13],0.617 h
same,Vd,[14],0.6 L/kg
same,half-life,[15],3.4 h
same,bioavailability,[16],89%
same,"remaining at 20 min, up to 3 µM",[17],93%
same,clearance,[18],1.6 mL/min/kg
same,Vd,[19],2.2 L/kg
same,Vd,[20],0.7 L/kg
COc1ccc(F)c(-c2ccc(Cc3ccc(N4N=C(C(F)(F)F)[C@@H](C)[C@@H]4CC(=O)O)cc3)c(C)c2)c1,EC50,[21],2600 nM
COc1ccc(F)c(N2CCC(Oc3ccc(N4CCC[C@@H]4CC(=O)O)cc3)CC2)c1,Activity,[22],Active
same,EC50,[10],1200 to 2600 nM
COc1ccc(F)c(N2CCC(Cc3ccc(N4C[C@H](C(F)(F)F)C[C@@H]4CC(=O)O)cc3)CC2)c1,Activity,[22],Active
CCOc1cc(N2CC[C@@H](Oc3ccc(N4N=C(C(F)(F)F)[C@@H](C)[C@@H]4CC(=O)O)cc3)[C@H](C)C2)c(Cl)cn1,EC50,[10],190 to 250 nM
C[C@@H]1CN(c2cc(O)ncc2Cl)CC[C@H]1Oc1ccc(N2N=C(C(F)(F)F)[C@@H](C)[C@@H]2CC(=O)O)cc1,Drug uptake,[23],Metabolite_Detected
same,Drug uptake,[24],Metabolite_Detected
COc1ccc(F)c(-c2ccc(Cc3ccc(N4C[C@H](C(F)(F)F)C[C@@H]4CC(=O)O)cc3)c(C)c2)c1,Activity,[25],Active
COc1ccc(F)c(N2CC[C@@H](COc3ccc(N4C[C@H](C(F)(F)F)C[C@@H]4CC(=O)O)cc3)C2)c1,Activity,[22],Active
C[C@@H]1CN(c2cc(O)ccc2F)CC[C@H]1Oc1ccc(N2N=C(C(F)(F)F)[C@@H](C)[C@@H]2CC(=O)O)cc1,Drug uptake,[26],Metabolite_Detected
same,Drug uptake,[27],Metabolite_Detected
C[C@@H]1C(C(F)(F)F)=NN(c2ccc(OC3CCN(c4ccc(F)cc4)CC3)cc2)[C@H]1CC(=O)O,EC50,[10],2550 to 2730 nM
COc1ccc(Cl)c(N2CCC(Oc3ccc(N4N=C(C(F)(F)F)[C@@H](C)[C@@H]4CC(=O)O)cc3)CC2)c1,EC50,[10],100 nM
COc1ccc(F)c(N2CCC(Oc3ccc(N4N=C(C(F)(F)F)[C@@H](C)[C@@H]4CC(=O)O)cc3)CC2)c1,Cmax,[28],200 nM
same,Cmax,[1],1100 nM
same,Tmax,[2],0.7 h
same,Cmax,[29],3400 nM
same,bioavailability,[30],96%
same,half-life,[5],1.5 h
same,clearance,[31],6.6 mL/min/kg
same,Stability,[32],27%
same,t1/2,[33],0.8 h
same,EC50,[10],110 nM
same,Vd,[34],1.7 L/kg
same,bioavailability,[35],66%
same,clearance,[11],17 mL/min/kg
same,Vd,[12],0.6 L/kg
same,t1/2,[36],0.383 h
same,half-life,[15],1.4 h
same,Tmax,[37],2 h
same,half-life,[38],5.3 h
same,bioavailability,[16],36%
same,EC50,[21],> 50000 nM
same,Tmax,[39],1 h
same,Stability,[40],42%
same,clearance,[18],6 mL/min/kg
same,Vd,[20],0.8 L/kg
